Tests used:
HT-29 = assay: Survival of human HT29 cells after 48 hrs by MTS reduction assay; format: functional, cell-based
[1] = Survival of mouse F1 cells after 48 hrs by MTS reduction assay; settings: Mus musculus, F1, 48 h
BP8 = assay: Survival of […] AhR -/- BP8 cells after 48 hrs by MTS reduction assay; format: functional, cell-based
HEK293 = assay: Survival of human HEK293 cells after 48 hrs by MTS reduction assay; format: functional, cell-based
[2] = Inhibition of starfish CDK1/cyclin B in presence of 15 uM ATP; set-up: species or system Marthasterias glacialis
SH-SY5Y [3] = assay: Survival of human SH-SY5Y cells after 24 hrs by MTS reduction assay; format: functional, cell-based
SH-SY5Y [4] = assay: Survival of human SH-SY5Y cells at 25 uM by MTS reduction assay; format: functional, cell-based; settings: for viability at 25 µM: Homo sapiens, SH-SY5Y, read-out: Survival
In short: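 Viability was read by MTS reduction and expressed as percent of untreated cells, as the average ± SE of three independent measurements, representative of two independent experiments.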

A549 = assay: Survival of human A549 cells after 48 hrs by MTS reduction assay; format: functional, cell-based
SH-SY5Y [5] = assay: Death of human SH-SY5Y cells in presence of 20 uM Q-VD-OPh by MTS reduction assay; format: functional, cell-based
HCT-116 = assay: Survival of human HCT116 cells after 48 hrs by MTS reduction assay; format: functional, cell-based
In short: (§1)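 Viability read by MTS reduction. IC50 taken from dose-response curves, triplicate measurements. HCT116 grown in McCoy's 5A with 10% FCS. MDA-MB-231 grown in DMEM with 10% FCS and seeded at 7500 cells/well.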

MDA-MB-231 = assay: Survival of human MDA-MB-231 cells after 48 hrs by MTS reduction assay; format: functional, cell-based; in short: as §1
PC-3 = assay: Survival of human PC3 cells after 48 hrs by MTS reduction assay; format: functional, cell-based
Huh-7 = assay: Survival of human Huh7 cells after 48 hrs by MTS reduction assay; format: functional, cell-based
SH-SY5Y [6] = assay: Death of human SH-SY5Y cells at 25 uM after 48 hrs by LDH release assay; format: functional
In short: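 SH-SY5Y human neuroblastoma cells were grown in DMEM with 2 mM L-glutamine, antibiotics and 10% FCS at 37 °C under 5% CO2. […] Lactate dehydrogenase release was measured 48 h after addition and expressed as percent cell death.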

SH-SY5Y [7] = assay: Death of human SH-SY5Y cells in absence of 20 uM Q-VD-OPh by MTS reduction assay; format: functional, cell-based
[8] = target: Cyclin-dependent kinase 5/CDK5 activator 1 (Homo sapiens, UniProt Q00535); assay: (§2) Inhibition of mammalian CDK5/p25; format: protein-complex assay
In short: (§3)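 Recombinant CDK5 and p25, each expressed in E. coli as GST fusions and affinity-purified on glutathione agarose, mixed in equal amounts. Phosphate incorporation onto P81 paper read by scintillation counting, blank subtracted. Activity taken as % of uninhibited. IC50 from dose-response curves.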

SH-SY5Y [9] = assay: Survival of human SH-SY5Y cells after 48 hrs by MTS reduction assay; format: functional, cell-based
F1 (hepatoma cell line) = assay: Survival of mouse F1 cells after 48 hrs by MTS reduction assay; settings: F1
[10] = target: Cyclin-dependent kinase 5/CDK5 activator 1 (Homo sapiens, UniProt Q00535+Q15078); assay: as §2; format: protein-complex assay; in short: as §3
[11] = target: Glycogen synthase kinase-3 (Homo sapiens, UniProt P49840+P49841); assay: Inhibition of porcine brain GSK3alpha/beta; settings: Sus scrofa
[12] = Homo sapiens, SH-SY5Y, read-out: IC50

Sequence of Cyclin-dependent kinase 5/CDK5 activator 1 (Homo sapiens, UniProt Q00535+Q15078) (Q00535 whole entry): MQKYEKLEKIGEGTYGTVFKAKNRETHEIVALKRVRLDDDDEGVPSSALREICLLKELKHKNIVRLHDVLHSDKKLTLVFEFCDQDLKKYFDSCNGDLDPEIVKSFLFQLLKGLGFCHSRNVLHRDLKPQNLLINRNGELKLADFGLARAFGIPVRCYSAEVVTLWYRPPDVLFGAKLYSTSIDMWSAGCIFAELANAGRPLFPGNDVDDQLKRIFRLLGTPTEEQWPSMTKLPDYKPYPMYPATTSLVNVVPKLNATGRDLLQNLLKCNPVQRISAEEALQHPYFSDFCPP
Sequence of Cyclin-dependent kinase 5/CDK5 activator 1 (Homo sapiens, UniProt Q00535+Q15078) (Q15078 whole entry): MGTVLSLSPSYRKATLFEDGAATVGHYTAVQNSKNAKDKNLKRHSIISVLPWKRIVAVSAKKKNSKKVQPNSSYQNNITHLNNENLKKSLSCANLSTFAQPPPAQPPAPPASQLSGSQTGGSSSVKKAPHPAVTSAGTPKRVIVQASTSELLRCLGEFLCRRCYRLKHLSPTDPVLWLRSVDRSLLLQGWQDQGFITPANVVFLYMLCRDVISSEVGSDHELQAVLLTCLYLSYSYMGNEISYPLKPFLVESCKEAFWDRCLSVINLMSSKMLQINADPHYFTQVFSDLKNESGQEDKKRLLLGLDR
Sequence of Cyclin-dependent kinase 5/CDK5 activator 1 (Homo sapiens, UniProt Q00535) (Q00535 whole entry, the tested form may be a part): as the sequence (Q00535 whole entry) above
Sequence of Cyclin-dependent kinase 5/CDK5 activator 1 (Homo sapiens, UniProt Q00535) (Q15078 whole entry, further chain, the tested form may be a part): as the sequence (Q15078 whole entry) above
Sequence of Glycogen synthase kinase-3 (P49840 whole entry, looked up): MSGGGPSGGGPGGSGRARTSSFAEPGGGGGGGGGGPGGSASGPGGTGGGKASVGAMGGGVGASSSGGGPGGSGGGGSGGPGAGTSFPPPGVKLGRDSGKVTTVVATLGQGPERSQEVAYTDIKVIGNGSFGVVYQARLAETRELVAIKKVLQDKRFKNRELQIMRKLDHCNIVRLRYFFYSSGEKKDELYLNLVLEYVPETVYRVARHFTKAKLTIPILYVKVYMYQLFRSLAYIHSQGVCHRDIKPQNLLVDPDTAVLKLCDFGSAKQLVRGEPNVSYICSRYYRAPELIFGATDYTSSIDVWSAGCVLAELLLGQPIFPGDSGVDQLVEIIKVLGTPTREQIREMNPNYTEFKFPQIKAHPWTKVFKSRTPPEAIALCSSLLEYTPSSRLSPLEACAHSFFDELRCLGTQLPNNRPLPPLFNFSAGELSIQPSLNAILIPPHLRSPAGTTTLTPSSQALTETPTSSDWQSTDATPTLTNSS
Sequence of Glycogen synthase kinase-3 (P49841 whole entry, looked up): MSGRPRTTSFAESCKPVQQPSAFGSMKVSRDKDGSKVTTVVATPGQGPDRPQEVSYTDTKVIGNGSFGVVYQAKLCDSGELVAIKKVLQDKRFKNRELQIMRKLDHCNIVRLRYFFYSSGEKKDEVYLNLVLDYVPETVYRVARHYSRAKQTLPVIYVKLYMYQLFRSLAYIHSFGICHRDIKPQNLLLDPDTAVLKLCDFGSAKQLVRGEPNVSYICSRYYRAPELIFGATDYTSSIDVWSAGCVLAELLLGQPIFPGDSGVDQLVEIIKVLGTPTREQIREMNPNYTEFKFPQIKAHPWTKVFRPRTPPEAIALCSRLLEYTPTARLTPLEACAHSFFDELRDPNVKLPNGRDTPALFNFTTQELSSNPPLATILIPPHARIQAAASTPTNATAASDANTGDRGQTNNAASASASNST

Row | Compound | IC50 (HT-29; ht-29) | IC50 [1] | IC50 (BP8; bp8) | IC50 (HEK293; hek293) | IC50 [2] | IC50 (SH-SY5Y [3]; Homo sapiens, SH-SY5Y, 24 h) | Survival (SH-SY5Y [4]) | IC50 (A549; Homo sapiens, A549, 48 h) | IC50 (SH-SY5Y [5]; Homo sapiens, SH-SY5Y) | IC50 (HCT-116; hct-116) | IC50 (MDA-MB-231; mda-mb-231) | IC50 (PC-3; Homo sapiens, PC-3, 48 h) | IC50 (Huh-7; huh-7) | Activity (SH-SY5Y [6]) | IC50 (SH-SY5Y [7]; [12]) | IC50 [8] | IC50 (SH-SY5Y [9]; Homo sapiens, SH-SY5Y, 48 h) | IC50 (BP8; Mus musculus, BP8, 48 h) | viability at 25 µM (SH-SY5Y [4]) | IC50 (MDA-MB-231; Homo sapiens, MDA-MB-231, 48 h) | other results
1 | Cl.Cn1c(O)c(C2=Nc3ccccc3/C2=N\OCCN2CCCC2)c2cccc(Br)c21 | 5.4 µM | 2.9 µM | 7.5 µM | 8 µM | > 10 µM | 7.3 µM | 1% | 14.6 µM | 13 µM | 5.1 µM | 12 µM | 19 µM | 5.6 µM | 94% | 5 µM | > 10 µM | 4 µM | – | – | – | –
2 | Cl.Oc1[nH]c2c(Br)cccc2c1C1=Nc2ccccc2/C1=N\OCCN1CCCC1 | – | 3.1 µM | – | – | > 100 µM | 3.1 µM | – | 16 µM | – | – | – | 30 µM | – | 80% | – | > 10 µM | 2 µM | > 30 µM | 12% | > 30 µM | IC50 (HEK293; Homo sapiens, HEK293, 48 h): > 30 µM; IC50 (HCT-116; Homo sapiens, HCT-116, 48 h): 3.8 µM; IC50 (Huh-7; Homo sapiens, Huh-7, 48 h): 13.6 µM; IC50 (SH-SY5Y [7]; sh-sy5y, read-out: IC50): 2.8 µM
3 | Cl.Cl.Oc1[nH]c2c(Br)cccc2c1C1=Nc2ccccc2/C1=N\OCCN1CCNCC1 | 1.9 µM | 1.4 µM | – | 1.9 µM | > 10 µM | 6 µM | – | 6 µM | 6.8 µM | – | – | 6 µM | 2 µM | 100% | 6.2 µM | > 10 µM | 6 µM | 5.4 µM | 3% | 5.1 µM | IC50 (HCT-116; Homo sapiens, HCT-116, 48 h): 5.1 µM
4 | CN(C)CCO/N=C1/C(c2c(O)[nH]c3c(Br)cccc23)=Nc2ccccc21 | 21.8 µM | – | 19.5 µM | 14.4 µM | – | – | 1% | – | – | 6.5 µM | 26.4 µM | – | 19.6 µM | 86% | – | – | – | – | – | – | IC50 (F1 (hepatoma cell line)): 5.5 µM; IC50 (SH-SY5Y [3]; sh-sy5y): 4.1 µM; IC50 (A549; a549): 21.8 µM; IC50 (PC-3; pc-3): 27.2 µM; IC50 (SH-SY5Y [7]; sh-sy5y, read-out: IC50): 1.5 µM; IC50 [10]: > 10 µM; IC50 (SH-SY5Y [9]; sh-sy5y): 2 µM
5 | O=Nc1c(-c2c(O)[nH]c3c(Br)cccc23)[nH]c2ccccc12 | – | 8 µM | – | – | – | 8 µM | – | 21.8 µM | 7 µM | – | – | 19.8 µM | – | 94% | 7 µM | – | 7.1 µM | 19.4 µM | 4% | 10.5 µM | IC50 (HT-29; Homo sapiens, HT-29, 48 h): 21.2 µM; IC50 (HEK293; Homo sapiens, HEK293, 48 h): 12.3 µM; IC50 (HCT-116; Homo sapiens, HCT-116, 48 h): 6.2 µM; IC50 (Huh-7; Homo sapiens, Huh-7, 48 h): 9 µM
6 | Oc1[nH]c2c(Br)cccc2c1C1=Nc2ccccc2/C1=N\OCCN1CCNCC1 | 6.3 µM | – | 5.6 µM | 5 µM | – | – | 3% | – | – | 5.4 µM | 5.3 µM | – | 5.3 µM | 94% | – | – | – | – | – | – | IC50 (F1 (hepatoma cell line)): 1.7 µM; IC50 (SH-SY5Y [3]; sh-sy5y): 10.5 µM; IC50 (A549; a549): 5.9 µM; IC50 (SH-SY5Y [5]; sh-sy5y): 10.3 µM; IC50 (PC-3; pc-3): 6.1 µM; IC50 (SH-SY5Y [7]): 10 µM; IC50 [10]: > 10 µM; IC50 (SH-SY5Y [9]; sh-sy5y): 6.2 µM
7 | Cn1c(O)c(C2=Nc3ccccc3/C2=N\OCCN2CCCC2)c2cccc(Br)c21 | 19.8 µM | – | 18.8 µM | 21.4 µM | – | – | 15% | – | – | 13.6 µM | 26.8 µM | – | 18.8 µM | 78% | – | – | – | – | – | – | IC50 (F1 (hepatoma cell line)): 5.6 µM; IC50 (SH-SY5Y [3]; sh-sy5y): 7.8 µM; IC50 (A549; a549): 21 µM; IC50 (SH-SY5Y [5]; sh-sy5y): > 25 µM; IC50 (PC-3; pc-3): 21.6 µM; IC50 (SH-SY5Y [7]; sh-sy5y, read-out: IC50): 6.1 µM; IC50 [10]: > 10 µM; IC50 (SH-SY5Y [9]; sh-sy5y): 5 µM
8 | O=Nc1c(-c2c(O)[nH]c3c(Cl)cccc23)[nH]c2ccccc12 | – | – | – | – | 3.7 µM | 14 µM | – | – | 11 µM | – | – | – | – | 92% | 10 µM | 6 µM | 12 µM | – | 7% | – | IC50 [11]: 21 µM
9 | CN(C)CCO/N=C1/C(c2c(O)n(C)c3c(Br)cccc23)=Nc2ccccc21.Cl | – | 5.4 µM | – | – | > 10 µM | 21 µM | 4% | 20.8 µM | – | – | – | 25 µM | – | 80% | – | > 10 µM | 9 µM | 19 µM | – | 17.8 µM | IC50 (HEK293; Homo sapiens, HEK293, 48 h): 18.8 µM; IC50 (HCT-116; Homo sapiens, HCT-116, 48 h): 15.7 µM; IC50 (Huh-7; Homo sapiens, Huh-7, 48 h): 18 µM; IC50 (SH-SY5Y [7]; sh-sy5y, read-out: IC50): 11 µM
10 | CN(C)CCO/N=C1/C(c2c(O)[nH]c3c(Br)cccc23)=Nc2ccccc21.Cl | 2.4 µM | – | – | 3 µM | > 10 µM | 2.1 µM | 5% | – | > 25 µM | 2 µM | – | 15 µM | – | 84% | 1.1 µM | > 10 µM | 1 µM | > 30 µM | – | 18.8 µM | IC50 (F1 (hepatoma cell line)): 1.7 µM; IC50 (A549; a549): 5.8 µM; IC50 (Huh-7; Homo sapiens, Huh-7, 48 h): 11.2 µM
